Key:
Rattus norvegicus [1] = species: Rattus norvegicus; assay: Biodistribution of Gd-DTA (conjugated with BSA)protein using [153Gd]- in mature female Sprague-Dawley rat bone marrow after injecting for 24 hour.; details: in vivo
Rattus norvegicus [2] = species: Rattus norvegicus; assay: Biodistribution of Gd-DTA (conjugated with BSA)protein using [153Gd]- in mature female Sprague-Dawley rat bone marrow after injecting for 48 hour.; details: in vivo
Rattus norvegicus [3] = species: Rattus norvegicus; assay: Biodistribution of Gd-LDTA (conjugated with mannose BSA) protein using [111In]- in mature female Sprague-Dawley rat liver after injecting for 48 hour.; type: ADME, organism-based; details: in vivo
Rattus norvegicus [4] = species: Rattus norvegicus; assay: Biodistribution of Gd-LDTA (conjugated with galactose BSA) protein using [153Gd]- in mature female Sprague-Dawley rat blood after injecting for 48 hour.; details: in vivo
Rattus norvegicus [5] = species: Rattus norvegicus; assay: Biodistribution of In-LDTA (conjugated with BSA) protein using [111In]- in mature female Sprague-Dawley rat liver after injecting for 4 hour.; type: ADME, organism-based; details: in vivo
Procedure, shortened: (§1)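 SCN-LDTPA was coupled (pH 9 bicine, 24 h, RT) to BSA, mannosylated BSA or galactosylated BSA and FPLC-purified. The conjugate (400 μg) was labeled with 340 μCi 111In acetate at pH 5.5 for 45 min and gel-filtered. Mature female Sprague-Dawley rats received 19 μg of conjugate; four rats per time point. Blood, liver, bone, kidney and colon were taken and reported as %ID/organ.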

Rattus norvegicus [6] = species: Rattus norvegicus; assay: Biodistribution of In-LDTA (conjugated with BSA) protein using [111In]- in mature female Sprague-Dawley rat colon after injecting for 1 hour.; type: ADME, organism-based; details: in vivo
Procedure, shortened: as §1

Rattus norvegicus [7] = species: Rattus norvegicus; assay: Biodistribution of In-LDTA (conjugated with mannoseBSA) protein using [111In]- in mature female Sprague-Dawley rat liver after injecting for 48 hr.; type: ADME, organism-based; details: in vivo
Procedure, shortened: as §1

Rattus norvegicus [8] = species: Rattus norvegicus; assay: Biodistribution of In-LDTA (conjugated with BSA) protein using [111In]- in mature female Sprague-Dawley rat blood after injecting for 48 hour.; type: ADME, organism-based; details: in vivo
Procedure, shortened: as §1

Rattus norvegicus [9] = species: Rattus norvegicus; assay: Biodistribution of Gd-LDTA (conjugated with galactose BSA) protein using [111In]- in mature female Sprague-Dawley rat blood after injecting for 4 hour.; type: ADME, organism-based; details: in vivo
Procedure, shortened: (§2)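 Conjugate of SCN-LDTPA with BSA, mannosylated BSA or galactosylated BSA (10 equiv chelate, pH 9 bicine, RT 24 h; FPLC-purified) was labelled with 340 μCi 111In acetate at pH 5.5 for 45 min. It was then gel-filtered (Biospin-6) and checked for purity by FPLC. Mature female Sprague-Dawley rats received 19 μg of conjugate. Four rats per time point (1, 4, 24, 48 h) were killed; blood, liver, bone, kidney and colon were taken and %ID/organ was calculated.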

Rattus norvegicus [10] = species: Rattus norvegicus; assay: Biodistribution of In-LDTA (conjugated with mannoseBSA) protein using [111In]- in mature female Sprague-Dawley rat kidney after injecting for 1 hour.; type: ADME, organism-based; details: in vivo
Procedure, shortened: as §1

[11] = Gadolinium(III) stability constants (log K value) for the compound polyamino carboxylate derivative; type: physicochemical; details: 0.1 M KCl
Procedure, shortened: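 Potentiometric titration under argon at 25.00(5) °C in 0.100 M KCl, meter calibrated to read -log [H+] with dilute standard HCl. LDTPA with an equimolar amount of GdCl3 titrated with CO2-free 0.0999 M KOH, added in 0.100 mL aliquots, up to pH 11. Ligand protonation constants came from a parallel titration without metal. Constants were computed from the titration data.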

Rattus norvegicus [12] = species: Rattus norvegicus; assay: Biodistribution of Gd-LDTA (conjugated with galactose BSA) protein using [111In]- in mature female Sprague-Dawley rat bone marrow after injecting for 48 hour.; type: ADME, organism-based; details: in vivo
Rattus norvegicus [13] = species: Rattus norvegicus; assay: Biodistribution of Gd-LDTA (conjugated with mannose BSA) protein using [111In]- in mature female Sprague-Dawley rat bone marrow after injecting for 48 hour.; type: ADME, organism-based; details: in vivo
Rattus norvegicus [14] = species: Rattus norvegicus; assay: Biodistribution of Gd-LDTA (conjugated with galactose BSA) protein using [111In]- in mature female Sprague-Dawley rat blood after injecting for 1 hour.; type: ADME, organism-based; details: in vivo
Procedure, shortened: as §2

Rattus norvegicus [15] = species: Rattus norvegicus; assay: Biodistribution of Gd-DTA (conjugated with BSA)protein using [111In]- in mature female Sprague-Dawley rat blood after injecting for 1 hour.; type: ADME, organism-based; details: in vivo
Procedure, shortened: as §2

Rattus norvegicus [16] = species: Rattus norvegicus; assay: Biodistribution of In-LDTA (conjugated with BSA) protein using [111In]- in mature female Sprague-Dawley rat kidney after injecting for 1 hour.; type: ADME, organism-based; details: in vivo
Procedure, shortened: as §1

Rattus norvegicus [17] = species: Rattus norvegicus; assay: Biodistribution of Gd-LDTA (conjugated with mannose BSA) protein using [111In]- in mature female Sprague-Dawley rat kidney after injecting for 4 hour.; type: ADME, organism-based; details: in vivo
Rattus norvegicus [18] = species: Rattus norvegicus; assay: Biodistribution of Gd-LDTA (conjugated with mannose BSA) protein using [111In]- in mature female Sprague-Dawley rat kidney after injecting for 48 hour.; type: ADME, organism-based; details: in vivo
Rattus norvegicus [19] = species: Rattus norvegicus; assay: Biodistribution of Gd-DTA (conjugated with BSA)protein using [111In]- in mature female Sprague-Dawley rat kidney after injecting for 96 hour.; type: ADME, organism-based; details: in vivo
Rattus norvegicus [20] = species: Rattus norvegicus; assay: Biodistribution of Gd-LDTA (conjugated with mannose BSA) protein using [111In]- in mature female Sprague-Dawley rat bone marrow after injecting for 1 hour.; type: ADME, organism-based; details: in vivo
Rattus norvegicus [21] = species: Rattus norvegicus; assay: Biodistribution of Gd-LDTA (conjugated with mannose BSA) protein using [111In]- in mature female Sprague-Dawley rat colon after injecting for 48 hour.; type: ADME, organism-based; details: in vivo
Rattus norvegicus [22] = species: Rattus norvegicus; assay: Biodistribution of Gd-LDTA (conjugated with galactose BSA) protein using [111In]- in mature female Sprague-Dawley rat bone marrow after injecting for 24 hour.; type: ADME, organism-based; details: in vivo
Rattus norvegicus [23] = species: Rattus norvegicus; assay: Biodistribution of Gd-LDTA (conjugated with mannose BSA) protein using [111In]- in mature female Sprague-Dawley rat blood after injecting for 48 hour.; type: ADME, organism-based; details: in vivo
Procedure, shortened: as §2

Rattus norvegicus [24] = species: Rattus norvegicus; assay: Biodistribution of Gd-LDTA (conjugated with mannose BSA) protein using [111In]- in mature female Sprague-Dawley rat bone after injecting for 4 hour.; type: ADME, organism-based, Bone element; details: in vivo
Procedure, shortened: as §2

Rattus norvegicus [25] = species: Rattus norvegicus; assay: Biodistribution of In-LDTA (conjugated with BSA)protein using [111In]- in mature female Sprague-Dawley rat colon after injecting for 24 hour.; type: ADME, organism-based; details: in vivo
Procedure, shortened: as §1

Rattus norvegicus [26] = species: Rattus norvegicus; assay: Biodistribution of In-LDTA (conjugated with mannoseBSA) protein using [111In]- in mature female Sprague-Dawley rat colon after injecting for 48 hour.; type: ADME, organism-based; details: in vivo
Procedure, shortened: as §1

Rattus norvegicus [27] = species: Rattus norvegicus; assay: Biodistribution of Gd-LDTA (conjugated with galactose BSA) protein using [111In]- in mature female Sprague-Dawley rat liver after injecting for 4 hour.; type: ADME, organism-based; details: in vivo
Procedure, shortened: as §2

Rattus norvegicus [28] = species: Rattus norvegicus; assay: Biodistribution of In-LDTA (conjugated with mannoseBSA) protein using [111In]- in mature female Sprague-Dawley rat bone after injecting for 1 hour.; type: ADME, organism-based, Bone element; details: in vivo
Procedure, shortened: as §1

Rattus norvegicus [29] = species: Rattus norvegicus; assay: Biodistribution of Gd-LDTA (conjugated with mannose BSA) protein using [111In]- in mature female Sprague-Dawley rat colon after injecting for 24 hour.; type: ADME, organism-based; details: in vivo
Procedure, shortened: as §2

For `Nc1ccc(CC(C(=O)O)N(CCN(CC(=O)O)CC(=O)O)CCN(CC(=O)O)CC(=O)O)cc1` (centres undefined), which ID/organ (Rattus norvegicus [1]) is on record?
Its ID/organ is 3.07%.

And the ID/organ (Rattus norvegicus [2])?
Its ID/organ is 2.46%.

And the ID/organ (Rattus norvegicus [3])?
The ID/organ was 35%.

And the ID/organ (Rattus norvegicus [4])?
Its ID/organ is 0.037%.

What about the ID/organ (Rattus norvegicus [5]) of the same compound?
Its ID/organ is 17%.

And the ID/organ (Rattus norvegicus [6])?
Its ID/organ is 0.86%.

And the ID/organ (Rattus norvegicus [7])?
The ID/organ was 61%.

And the ID/organ (Rattus norvegicus [8])?
Its ID/organ is 3.33%.

What about the ID/organ (Rattus norvegicus [9]) of the same compound?
Its ID/organ is 0.045%.

And the ID/organ (Rattus norvegicus [10])?
Its ID/organ is 0.144%.

What about the “Log K” value [11] of the same compound?
The value was 22.

And the ID/organ (Rattus norvegicus [12])?
The ID/organ was 0.061%.

What about the ID/organ (Rattus norvegicus [13]) of the same compound?
The ID/organ was 1.77%.

And the ID/organ (Rattus norvegicus [14])?
Its ID/organ is 0.207%.

And the ID/organ (Rattus norvegicus [15])?
The ID/organ was 83.4%.

And the ID/organ (Rattus norvegicus [16])?
The ID/organ was 3.15%.

What about the ID/organ (Rattus norvegicus [17]) of the same compound?
Its ID/organ is 0.542%.

What about the ID/organ (Rattus norvegicus [18]) of the same compound?
The ID/organ was 0.379%.

And the ID/organ (Rattus norvegicus [19])?
The ID/organ was 2.73%.

What about the ID/organ (Rattus norvegicus [20]) of the same compound?
Its ID/organ is 2.61%.

And the ID/organ (Rattus norvegicus [21])?
The ID/organ was 0.21%.

What about the ID/organ (Rattus norvegicus [22]) of the same compound?
Its ID/organ is 0.04%.

And the ID/organ (Rattus norvegicus [23])?
The ID/organ was 0.04%.

What about the ID/organ (Rattus norvegicus [24]) of the same compound?
The ID/organ was 16.4%.

And the ID/organ (Rattus norvegicus [25])?
Its ID/organ is 9.4%.

And the ID/organ (Rattus norvegicus [26])?
The ID/organ was 0.542%.

What about the ID/organ (Rattus norvegicus [27]) of the same compound?
The ID/organ was 86.1%.

And the ID/organ (Rattus norvegicus [28])?
Its ID/organ is 10.5%.

And the ID/organ (Rattus norvegicus [29])?
The ID/organ was 0.403%.

From ChEMBL document CHEMBL1129260, “Evaluation of the stability and animal biodistribution of gadolinium (III) benzylamine-derivatized diethylenetriaminepentaacetic acid” (J Med Chem, 1996)
